In brackets after ≈: the same amount, converted by molar mass. Entries after “also recorded” stand apart in the source; their conditions may differ.
Legend:
[1] = system: L. donovani promastigotes; experiment: in vitro antileishmanial activity, alamarBlue assay; format: cell-based, Leishmania donovani; conditions: Leishmania donovani, 48 h; for IC50: read-out: L. donovani IC50, promastigotes, 48 h; for IC90: read-out: L. donovani IC90, promastigotes, 48 h
[2] = system: M. intracellulare (ATCC23068); experiment: in vitro antibacterial activity, modified alamarBlue procedure; format: cell-based, Mycobacterium intracellulare; conditions: Mycobacterium intracellulare; for IC50: ATCC23068, read-out: IC50 (concentration that affords 50% growth inhibition), M. intracellulare; for MBC: ATCC23068, read-out: MBC (minimum bactericidal concentration), M. intracellulare; for MIC: ATCC23068, read-out: MIC, M. intracellulare
Procedure, shortened: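 Modified alamarBlue microplate method. Test compound serially diluted in 20% DMSO/saline, duplicate wells, up to 20 μg/mL. Inoculum 2.0 × 10^6 CFU/mL in Middlebrook 7H9 with OADC, pH 7.3, containing 5% alamarBlue. Incubated 70–74 h at 37 °C, 10% CO2; fluorescence 544ex/590em read before and after. MIC: no blue-to-pink change. MBC by subculturing blue wells on agar. Ciprofloxacin control.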

[3] = system: P. falciparum (D6); experiment: in vitro antimalarial activity, plasmodial LDH; format: cell-based, Plasmodium falciparum; conditions: Plasmodium falciparum, D6, 72 h, read-out: P. falciparum (D6) IC50
[4] = system: P. falciparum (W2); experiment: in vitro antimalarial activity, plasmodial LDH; format: cell-based, Plasmodium falciparum; conditions: Plasmodium falciparum, W2, 72 h, read-out: P. falciparum (W2) IC50, CQ-resistant W2 strain, 72 h
Procedure, shortened: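 P. falciparum-infected erythrocytes (2% parasitemia, 2% hematocrit) in RPMI 1640 with 10% human serum and 60 μg/mL amikacin. Exposed to test compound dilutions for 72 h at 37 °C under 90% N2/5% O2/5% CO2. LDH measured with Malstat reagent (30 min, room temperature), then NBT/PES for 1 h in the dark, stopped with 5% acetic acid, read at 650 nm. IC50 from dose-response curves.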

[5] = system: SK-MEL, KB, BT-549, SK-OV-3, VERO and LLC-PK1 cells; experiment: cytotoxicity, neutral red uptake assay; format: cell-based, mammalian; conditions: highest test concentration 4760 ng/mL
Procedure, shortened: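 Cells seeded at 25 000/well and allowed 24 h to reach confluence. Test compound was then added and incubated 48 h. Viable cells were counted by a modified neutral red uptake method. The panel was four human cancer lines and two noncancerous mammalian kidney lines. Doxorubicin served as positive control and DMSO as negative control.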

[6] = system: A. fumigatus ATCC 90906; experiment: in vitro antifungal activity; format: cell-based, Aspergillus fumigatus; conditions: Aspergillus fumigatus; for IC50: ATCC90906, read-out: A. fumigatus IC50; for MFC: ATCC90906, read-out: A. fumigatus MFC; for MIC: ATCC90906, read-out: A. fumigatus MIC
Procedure, shortened: (§1)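 Modified NCCLS broth method in Sabouraud dextrose. Inoculum set by OD630 to 1.5 × 10^3 CFU/mL. Test compound serially diluted in 20% DMSO/saline, duplicate wells, up to 20 μg/mL. Incubated 70–74 h at 35 °C; 530 nm read before and after. IC50 is 50% growth inhibition; MIC is no detectable growth. MFC from clear wells subcultured on agar. Amphotericin B control.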

[7] = system: P. berghei (sensitive strain); experiment: blood-schizontocidal activity against P. berghei infection in mice; format: in vivo, Plasmodium berghei; conditions: Swiss mice
Procedure, shortened: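 Swiss mice of either sex (about 15–20 g, same age), six per group, inoculated intraperitoneally on day 0 with 1 × 10^7 infected erythrocytes from a donor mouse. Oral test compound at 100, 50, 25 or 10 mg/kg, CQ diphosphate (10 mg/kg/day × 4) or vehicle started 4 h later, on D0 to D+3. Giemsa tail-blood smears on D+4 and D+7. Curative: parasites eliminated, no relapse, all mice surviving to D+60.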

[8] = system: C. albicans ATCC90028; experiment: in vitro antifungal activity; format: cell-based, Candida albicans; conditions: Candida albicans; for IC50: ATCC90028, read-out: C. albicans IC50; for MFC: ATCC90028, read-out: C. albicans MFC; for MIC: ATCC90028, read-out: C. albicans MIC
Procedure, shortened: as §1

[9] = system: C. neoformans ATCC90113; experiment: in vitro antifungal activity; format: cell-based, Cryptococcus neoformans; conditions: Cryptococcus neoformans; for IC50: ATCC90113, read-out: C. neoformans IC50; for MFC: ATCC90113, read-out: C. neoformans MFC; for MIC: ATCC90113, read-out: C. neoformans MIC
Procedure, shortened: as §1

[10] = system: SA (ATCC29213); experiment: in vitro antibacterial activity; format: cell-based; conditions: Staphylococcus aureus; for IC50: ATCC29213, read-out: IC50 (concentration that affords 50% growth inhibition), SA; for MBC: ATCC29213, read-out: MBC (minimum bactericidal concentration), SA; for MIC: ATCC29213, read-out: MIC, SA
Procedure, shortened: (§2)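 Test compound serially diluted in 20% DMSO/saline and plated in duplicate, up to 20 μg/mL. Inoculum in cation-adjusted Mueller–Hinton broth, pH 7.3, set by OD630 to 5 × 10^5 CFU/mL. Incubated 16–20 h at 35 °C; 530 nm read before and after. IC50 is 50% growth inhibition; MIC is no detectable growth. MBC from clear wells subcultured on agar. Ciprofloxacin control.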

[11] = system: MRSA (ATCC33591); experiment: in vitro antibacterial activity; format: cell-based, methicillin-resistant Staphylococcus aureus; conditions: Staphylococcus aureus, ATCC33591|MRSA, read-out: MIC, MRSA
Procedure, shortened: as §2

| SMILES | IC50 [2] | MBC [2] | MIC [2] | IC50 [3] | IC50 [4] | cytotoxicity CTX [5] | IC50 [6] | MFC [6] | MIC [6] | P. berghei blood-schizontocidal activity (mice cured/treated) ([7]; 100 mg/kg/day × 4, oral) | IC50 [8] | MFC [8] | MIC [8] | IC50 [9] | MFC [9] | MIC [9] | IC50 [10] | MBC [10] | MIC [10] | MIC [11] | also measured |
| --- | --- | --- | --- | --- | --- | --- | --- | --- | --- | --- | --- | --- | --- | --- | --- | --- | --- | --- | --- | --- | --- |
| CCCCOc1c(OC)cc(NC(C)CCCN)c2nc(C(C)(C)C)cc(C)c12 (stereo not drawn) [compound 50, N^4-(5-Butoxy-2-tert-butyl-6-methoxy-4-methylquinolin-8-yl)pentane-1,4-diamine] | 5.97 µg/mL (≈ 14.9 µM) | 20 µg/mL (≈ 49.8 µM) | 10 µg/mL (≈ 24.9 µM) | 2.2 µg/mL (≈ 5.48 µM) | 0.98 µg/mL (≈ 2.44 µM) | NC (NC, not cytotoxic up to 4760 ng/mL (4.76 μg/mL)) | 14.7 µg/mL (≈ 36.6 µM) | > 20 µg/mL | > 20 µg/mL | curative (6/6) | 15 µg/mL (≈ 37.4 µM) | > 20 µg/mL | > 20 µg/mL | 0.58 µg/mL (≈ 1.44 µM) | 2.5 µg/mL (≈ 6.23 µM) | 1.25 µg/mL (≈ 3.11 µM) | 3.49 µg/mL (≈ 8.69 µM) | 10 µg/mL (≈ 24.9 µM) | 5 µg/mL (≈ 12.5 µM) | 5 µg/mL (≈ 12.5 µM) | IC50 [1]: 1.5 µg/mL (≈ 3.74 µM); IC90 [1]: 3.65 µg/mL (≈ 9.09 µM); P. berghei blood-schizontocidal activity (mice cured/treated) ([7]; 50 mg/kg/day × 4, oral): suppressive activity; also recorded: active (4/6) |
| CCCCCOc1c(OC)cc(NC(C)CCCN)c2nc(C(C)(C)C)cc(C)c12 (stereo not drawn) [compound 51, N^4-(5-Pentyloxy-2-tert-butyl-6-methoxy-4-methylquinolin-8-yl)pentane-1,4-diamine] | 10.8 µg/mL (≈ 25.9 µM) | 20 µg/mL (≈ 48.1 µM) | 20 µg/mL (≈ 48.1 µM) | 4.5 µg/mL (≈ 10.8 µM) | 3.8 µg/mL (≈ 9.14 µM) | NC (NC, not cytotoxic up to 4760 ng/mL (4.76 μg/mL)) | > 20 µg/mL | > 20 µg/mL | > 20 µg/mL | inactive (0/6) | > 20 µg/mL | > 20 µg/mL | > 20 µg/mL | 4.45 µg/mL (≈ 10.7 µM) | 20 µg/mL (≈ 48.1 µM) | 20 µg/mL (≈ 48.1 µM) | 18.9 µg/mL (≈ 45.5 µM) | > 20 µg/mL | > 20 µg/mL | 20 µg/mL (≈ 48.1 µM) | IC50 [1]: 16.2 µg/mL (≈ 38.9 µM); IC90 [1]: 23.9 µg/mL (≈ 57.4 µM) |
| CCCCCOc1c(OC)cc(NC(C)CCCNC(=O)C(N)CCCCN)c2nc(C(C)(C)C)ccc12 (stereo not drawn) [compound 92, 2,6-Diamino-N-(4-(2-tert-butyl-6-methoxy-5-(pentyloxy)quinolin-8-ylamino)-pentyl)hexanamide] | > 20 µg/mL | > 20 µg/mL | > 20 µg/mL | 0.11 µg/mL (≈ 0.208 µM) | 0.052 µg/mL (≈ 0.0982 µM) | NC (NC, not cytotoxic up to 4760 ng/mL (4.76 μg/mL)) | > 20 µg/mL | > 20 µg/mL | > 20 µg/mL | 100% cure and curative (6/6) | > 20 µg/mL | > 20 µg/mL | > 20 µg/mL | 10.9 µg/mL (≈ 20.5 µM) | > 20 µg/mL | > 20 µg/mL | > 20 µg/mL | > 20 µg/mL | > 20 µg/mL | > 20 µg/mL | P. berghei blood-schizontocidal activity (mice cured/treated) ([7]; 25 mg/kg/day × 4, oral): inactive (0/6); P. berghei blood-schizontocidal activity (mice cured/treated) ([7]; 50 mg/kg/day × 4, oral): suppressive activity; also recorded: active (4/6) |
| CCCCCCOc1c(OC)cc(NC(C)CCCNC(=O)C(N)CCCCN)c2nc(C(C)(C)C)ccc12 (stereo not drawn) [compound 99, 2,6-Diamino-N-(4-(2-tert-butyl-5-(hexyloxy)-6-methoxyquinolin-8-ylamino)-pentyl)hexanamide] | > 20 µg/mL | > 20 µg/mL | > 20 µg/mL | 0.09 µg/mL (≈ 0.166 µM) | 0.036 µg/mL (≈ 0.0662 µM) | NC (NC, not cytotoxic up to 4760 ng/mL (4.76 μg/mL)) | > 20 µg/mL | > 20 µg/mL | > 20 µg/mL | 100% cure and curative (6/6) | > 20 µg/mL | > 20 µg/mL | > 20 µg/mL | 18.6 µg/mL (≈ 34.3 µM) | > 20 µg/mL | > 20 µg/mL | > 20 µg/mL | > 20 µg/mL | > 20 µg/mL | > 20 µg/mL | P. berghei blood-schizontocidal activity (mice cured/treated) ([7]; 25 mg/kg/day × 4, oral): inactive (0/6); P. berghei blood-schizontocidal activity (mice cured/treated) ([7]; 50 mg/kg/day × 4, oral): suppressive activity; also recorded: active (3/6) |
| CCCCCCCOc1c(OC)cc(NC(C)CCCNC(=O)C(N)CCCNC(=N)N)c2nc(C(C)(C)C)ccc12 (stereo not drawn) [compound 111, 2-Amino-N-(4-(2-tert-butyl-5-(heptyloxy)-6-methoxyquinolin-8-ylamino)pentyl)-5-guanidinopentanamide] | > 20 µg/mL | > 20 µg/mL | > 20 µg/mL | 0.39 µg/mL (≈ 0.666 µM) | 0.24 µg/mL (≈ 0.41 µM) | NC (NC, not cytotoxic up to 4760 ng/mL (4.76 μg/mL)) | > 20 µg/mL | > 20 µg/mL | > 20 µg/mL | 100% cure and curative (6/6) | > 20 µg/mL | > 20 µg/mL | > 20 µg/mL | 13.2 µg/mL (≈ 22.6 µM) | > 20 µg/mL | > 20 µg/mL | > 20 µg/mL | > 20 µg/mL | > 20 µg/mL | > 20 µg/mL | P. berghei blood-schizontocidal activity (mice cured/treated) ([7]; 25 mg/kg/day × 4, oral): inactive (0/6); P. berghei blood-schizontocidal activity (mice cured/treated) ([7]; 50 mg/kg/day × 4, oral): 100% cure and curative (6/6) |
| CCCCCCCCOc1c(OC)cc(NC(C)CCCNC(=O)C(N)Cc2ccccc2)c2nc(C(C)(C)C)ccc12 (stereo not drawn) [compound 121, 2-Amino-N-(4-(2-tert-butyl-6-methoxy-5-(octyloxy)quinolin-8-ylamino)pentyl)-3-phenylpropanamide] | > 20 µg/mL | > 20 µg/mL | > 20 µg/mL | > 4.76 µg/mL | > 4.76 µg/mL | NC (NC, not cytotoxic up to 4760 ng/mL (4.76 μg/mL)) | > 20 µg/mL | > 20 µg/mL | > 20 µg/mL | 100% cure and curative (6/6) | > 20 µg/mL | > 20 µg/mL | > 20 µg/mL | 17.3 µg/mL (≈ 29.3 µM) | > 20 µg/mL | > 20 µg/mL | 7.79 µg/mL (≈ 13.2 µM) | > 20 µg/mL | > 20 µg/mL | > 20 µg/mL | IC50 [1]: 11.8 µg/mL (≈ 20 µM); IC90 [1]: 28.7 µg/mL (≈ 48.5 µM); P. berghei blood-schizontocidal activity (mice cured/treated) ([7]; 25 mg/kg/day × 4, oral): inactive (0/6); P. berghei blood-schizontocidal activity (mice cured/treated) ([7]; 50 mg/kg/day × 4, oral): suppressive activity; also recorded: active (3/6) |
